According to the RNAGym collection of RNA variant scans (doi:10.1038/nmeth.2970):

B1: NELF-E aptamer (parent)
chain: CCCAACGACUGCCGAGCGAGAUUACGCUUGAGCGCCCCACUGAGGAUGCCCACGGGCGAUUGGGGCACGG

Variants of: B1
Assay: HiTS-RAP
Conditions: with NELF-E (Drosophila)
Procedure, shortened: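 Kd came from weighted Hill fits to the first binding curve, with intensities normalised to sequencing intensity and averaged per sequence, keeping only fits whose variance was below 1,000,000. That curve was imaged on an Illumina GAIIx flowcell, where sequenced aptamer DNA templates with a T7 promoter and ter site had been transcribed in situ by T7 RNA polymerase and halted by GST-Tus (30 minutes, 37°C). Before each image, clusters equilibrated for 30 minutes at room temperature with NELF-E-mOrange at 0.064 to 1000 nM in HEPES binding buffer.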

| Variant | Kd [nM] |
| --- | --- |
| CCCAGCGACUGCCGAGCGAGAUUACGCUCGAGCGCCCCACUGAGGAUGCCCACGGGCGAUUGGGGCACGG [A5G U29C] | 6.65 |
| CCCAGCGACUGCCGAGCGAGAUUACGCUAGAGCGCCCCACUGAGGAUGCCCACGGGCGAUUGGGGCACGG [A5G U29A] | 6.04 |
| CCCAGCGACUGCCGAGCGAGAUUACGCUGGAGCGCCCCACUGAGGAUGCCCACGGGCGAUUGGGGCACGG [A5G U29G] | 6.19 |
| CCCAUCGACUGCCGAGCGAGAUUUCGCUUGAGCGCCCCACUGAGGAUGCCCACGGGCGAUUGGGGCACGG [A5U A24U] | 6.21 |
| CCCAUCGACUGCCGAGCGAGAUUGCGCUUGAGCGCCCCACUGAGGAUGCCCACGGGCGAUUGGGGCACGG [A5U A24G] | 6.39 |
| CCCAGCGACUGCCGAGCGAGAUUACGCUUGAGCGCCCCACUGAGGAGGCCCACGGGCGAUUGGGGCACGG [A5G U47G] | 7.6 |
| CCCAGCGACUGCCGAGCGAGAUUACGCUUGAGCGCCCCACUGAGAAUGCCCACGGGCGAUUGGGGCACGG [A5G G45A] | 21.9 |
| CCCAGCGACUGCCGAGCGAGAUUACGCUUGAGCGCCCCACUGAGUAUGCCCACGGGCGAUUGGGGCACGG [A5G G45U] | 7.32 |
| CCCAUUGACUGCCGAGCGAGAUUACGCUUGAGCGCCCCACUGAGGAUGCCCACGGGCGAUUGGGGCACGG [A5U C6U] | 4.75 |
| CCCAUGGACUGCCGAGCGAGAUUACGCUUGAGCGCCCCACUGAGGAUGCCCACGGGCGAUUGGGGCACGG [A5U C6G] | 5.7 |
| CCCAUAGACUGCCGAGCGAGAUUACGCUUGAGCGCCCCACUGAGGAUGCCCACGGGCGAUUGGGGCACGG [A5U C6A] | 7.45 |
| CCCAGCGACUGCCGAGCUAGAUUACGCUUGAGCGCCCCACUGAGGAUGCCCACGGGCGAUUGGGGCACGG [A5G G18U] | 6.11 |
| CCCAGCGACUGCCGAGCAAGAUUACGCUUGAGCGCCCCACUGAGGAUGCCCACGGGCGAUUGGGGCACGG [A5G G18A] | 5.15 |
| CCCAGCGACUGCCGAGCGAUAUUACGCUUGAGCGCCCCACUGAGGAUGCCCACGGGCGAUUGGGGCACGG [A5G G20U] | 6.78 |
| CCCAGCGACUGCCGAGCGAAAUUACGCUUGAGCGCCCCACUGAGGAUGCCCACGGGCGAUUGGGGCACGG [A5G G20A] | 6.58 |
| CCCAGCGACUGCCGAGCGAGAUUACGCGUGAGCGCCCCACUGAGGAUGCCCACGGGCGAUUGGGGCACGG [A5G U28G] | 7.79 |
| CCCAGCGACUGCCGAGCGAGAUUACGCCUGAGCGCCCCACUGAGGAUGCCCACGGGCGAUUGGGGCACGG [A5G U28C] | 10.2 |
| CCCAUCGACUGCCGAGCGAGAUUACGCUUGGGCGCCCCACUGAGGAUGCCCACGGGCGAUUGGGGCACGG [A5U A31G] | 7.03 |
| CCCAGCGACUGCCGAGCGAGAUUACGCUUGAGCGCCCCACUGAGGAUGCCCACGGUCGAUUGGGGCACGG [A5G G56U] | 7.96 |
| CCCAGCGACUGCCGAGCGAGAUUACGCUUGAGCGCCCCACUGAGGAUGCCCACGGACGAUUGGGGCACGG [A5G G56A] | 11.2 |

| Variant | Kd [nM] |
| --- | --- |
| CCCAUCGACUGGCGAGCGAGAUUACGCUUGAGCGCCCCACUGAGGAUGCCCACGGGCGAUUGGGGCACGG [A5U C12G] | 6.84 |
| CCCAGCGACUGCCGAGCGAGAUUACGCUUGAGCGCCCCACUGAGGAUGCCCACGGGCGACUGGGGCACGG [A5G U60C] | 11.3 |
| CCCAGCGACUGCCGAGCGAGAUUACGCUUGAGCGCCCCACUGAGGAUGCCCACGGGCGAUCGGGGCACGG [A5G U61C] | 64.6 |
| CCCAGCGACUGCCGAGCGAGAUUACGCUUGAGCGCCCCACUGAGGAUGCCCACGGGCGAUAGGGGCACGG [A5G U61A] | 37.8 |
| CCCAGCGACUGCCGAGCGAGACUACGCUUGAGCGCCCCACUGAGGAUGCCCACGGGCGAUUGGGGCACGG [A5G U22C] | 5.45 |
| CCCAGCGACUGCCGAGCGAGAGUACGCUUGAGCGCCCCACUGAGGAUGCCCACGGGCGAUUGGGGCACGG [A5G U22G] | 5.89 |
| CCCAGCGACUGCCGAGCGAGAUUACGCUUGAGCGCCCCACUGAGGAUGCCCACGGGCGAUUAGGGCACGG [A5G G62A] | 13.5 |
| CCCAUCGACUGCCGGGCGAGAUUACGCUUGAGCGCCCCACUGAGGAUGCCCACGGGCGAUUGGGGCACGG [A5U A15G] | 5.49 |
| CCCAUCGACUGCCGUGCGAGAUUACGCUUGAGCGCCCCACUGAGGAUGCCCACGGGCGAUUGGGGCACGG [A5U A15U] | 6.62 |
| CCCAGCGACUUCCGAGCGAGAUUACGCUUGAGCGCCCCACUGAGGAUGCCCACGGGCGAUUGGGGCACGG [A5G G11U] | 6.9 |
| CCCAGCGACUACCGAGCGAGAUUACGCUUGAGCGCCCCACUGAGGAUGCCCACGGGCGAUUGGGGCACGG [A5G G11A] | 6.61 |
| CCCAGCGACUGCCGAGCGAGAUUACGCUUGAGCGCCCCACUAAGGAUGCCCACGGGCGAUUGGGGCACGG [A5G G42A] | 27.1 |
| CCCAGCGACAGCCGAGCGAGAUUACGCUUGAGCGCCCCACUGAGGAUGCCCACGGGCGAUUGGGGCACGG [A5G U10A] | 4.67 |
| CCCAGCGACGGCCGAGCGAGAUUACGCUUGAGCGCCCCACUGAGGAUGCCCACGGGCGAUUGGGGCACGG [A5G U10G] | 5.47 |
| CCCAGCGACCGCCGAGCGAGAUUACGCUUGAGCGCCCCACUGAGGAUGCCCACGGGCGAUUGGGGCACGG [A5G U10C] | 4.79 |
| CCCAUCGACUGCCGAGCGAGAUUACGCUUGAGCGCCCCACUGAGGAUGCCCACGGGCGAUUGGGGCUCGG [A5U A67U] | 7.25 |
| CCCAUCGACUGCCGAGCGAGAUUACGCUUGAGCGCCCCACUGAGGAUGCCCACGGGCGAUUGGGGCGCGG [A5U A67G] | 6.53 |
| CCCAUCGACUGCCGAGCGAGAUUACGCUUGAGCGCCCCACUGAGGGUGCCCACGGGCGAUUGGGGCACGG [A5U A46G] | 34.6 |
| CCCAGCGACUGCCGAGCGAGAUUACGCUUGAGCGCCCCACUGAGGAUGCCCACGGGCGAUUGGAGCACGG [A5G G64A] | 8.07 |
